In ChEMBL document CHEMBL1949577, “Design, synthesis and biological evaluation of novel (E)-α-benzylsulfonyl chalcone derivatives as potential BRAF inhibitors” (Eur J Med Chem, 2012):

biological target: Serine/threonine-protein kinase B-raf (Homo sapiens, UniProt P15056, V600E); test: Inhibition of B-Raf V600E mutant-mediated ERK phosphorylation in human WM266.4 cells by ELISA; format: cell-based; details: not given
In short: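 Phospho-ERK1/2 levels in WM266.4 melanoma cells were measured with an ELISA kit, run as the manufacturer instructs.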

Serine/threonine-protein kinase B-raf, sequence (P15056 2-766 V600E limits assumed): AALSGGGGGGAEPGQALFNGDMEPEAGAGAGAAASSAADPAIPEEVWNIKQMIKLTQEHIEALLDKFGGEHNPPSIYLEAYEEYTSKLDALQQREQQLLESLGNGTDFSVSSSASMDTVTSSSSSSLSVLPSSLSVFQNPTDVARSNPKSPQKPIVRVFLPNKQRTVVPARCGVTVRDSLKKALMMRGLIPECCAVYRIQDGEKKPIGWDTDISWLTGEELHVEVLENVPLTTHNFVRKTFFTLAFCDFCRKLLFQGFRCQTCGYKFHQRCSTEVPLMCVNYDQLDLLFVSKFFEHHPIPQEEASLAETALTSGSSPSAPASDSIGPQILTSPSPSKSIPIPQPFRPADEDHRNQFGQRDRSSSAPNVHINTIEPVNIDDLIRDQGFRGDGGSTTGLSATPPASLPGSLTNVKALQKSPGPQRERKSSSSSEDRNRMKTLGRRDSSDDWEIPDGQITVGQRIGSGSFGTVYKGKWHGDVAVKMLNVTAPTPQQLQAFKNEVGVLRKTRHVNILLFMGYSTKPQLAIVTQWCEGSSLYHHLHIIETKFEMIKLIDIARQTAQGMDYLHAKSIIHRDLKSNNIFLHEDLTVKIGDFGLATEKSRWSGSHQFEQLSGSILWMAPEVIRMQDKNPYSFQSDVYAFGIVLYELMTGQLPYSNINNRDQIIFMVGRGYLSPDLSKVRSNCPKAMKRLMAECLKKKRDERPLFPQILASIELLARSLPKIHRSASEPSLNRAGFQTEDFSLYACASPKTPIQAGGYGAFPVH

IC50	Compound
1.37 µM	O=C(/C(=C\c1ccc([N+](=O)[O-])cc1)S(=O)(=O)Cc1ccccc1)c1ccccc1
1.23 µM	O=C(/C(=C\c1ccc([N+](=O)[O-])cc1)S(=O)(=O)Cc1ccccc1)c1ccc(Cl)cc1
1.78 µM	O=C(/C(=C\c1ccc(F)cc1)S(=O)(=O)Cc1ccccc1)c1ccc(Cl)cc1

system: not listed separately; test: Inhibition of mouse full length GST-tagged B-Raf V600E mutant-mediated human MEK1 phosphorylation after 1 hr preincubation; details: not given

IC50	Compound
8.61 µM	Cc1ccc(N(Cc2cc(Cl)cc(Cl)c2O)CN(N=O)c2ccccc2)cc1
> 25 µM	O=C1c2ccccc2SC(c2cc(Br)ccc2O)N1c1ccc(C(F)(F)F)cc1 (centres undefined)
0.06 µM	CNC(=O)c1cc(Oc2ccc(NC(=O)Nc3ccc(Cl)c(C(F)(F)F)c3)cc2)ccn1 [SORAFENIB]

Continued, compound first:

Compound	IC50
Cc1ccc(N2C(=O)c3ccccc3SC2c2cc(Br)ccc2O)cc1 (centres undefined)	> 25 µM
O=c1cc(-c2ccc3c(c2)OCCO3)oc2cc(CCCN3CCCC3)cc(O)c12	10.6 µM

system: not listed separately; test: Growth inhibition of human WM266.4 cells expressing B-Raf V600E mutant after 24 hrs by MTT assay; format: functional; details: WM 266-4, 24 h
In short: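 MTT growth assay. Cells were plated, then returned to the incubator for 24 h to reattach before treatment. Compounds were made up at 20 mM in DMSO (stock), diluted in culture medium to […], and tested over 10 threefold serial dilutions. GI50 was reported from three separate experiments, or from two for some entries.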

Compound	GI50
CNC(=O)c1cc(Oc2ccc(NC(=O)Nc3ccc(Cl)c(C(F)(F)F)c3)cc2)ccn1 [SORAFENIB]	8.3 µM
